Test results reported in BindingDB's records for doi:10.1021/jm2013198 (Bar-Ilan University, 2012).
pEC50: −log10 of the molar value.

How the values were obtained:
P2Y purinoceptor 6 [1] = target: T1, P2Y purinoceptor 6 (Rattus norvegicus, UniProt Q63371); assay: (§1) Agonist activity at rat P2Y purinoceptor 6 expressed in human 1321N1 cells assessed as increase in intracellular calcium concentration by spectrofluorimetry
Procedure, shortened: (§2)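 1321N1 astrocytoma cells lacking endogenous P2Y receptors, stably transfected with turkey P2Y1, human P2Y2, human P2Y4 or rat P2Y6, grown in DMEM with 5% FBS, penicillin/streptomycin and 500 µg/mL G-418. Fura-2-loaded cell suspensions were exposed at 37 °C in 10 mM Hepes-buffered saline, pH 7.4, with 1 mM CaCl2 and 1 mM MgCl2. Peak [Ca2+]i rise by dual-excitation spectrofluorometry across concentrations; EC50 from curve fits; three experiments on separate days per subtype.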

P2Y purinoceptor 4 [2] = target: T2, P2Y purinoceptor 4 (Homo sapiens, UniProt P51582); assay: (§3) Agonist activity at human P2Y purinoceptor 4 expressed in human 1321N1 cells assessed as increase in intracellular calcium concentration by spectrofluorimetry
T2 sequence (P51582 whole entry): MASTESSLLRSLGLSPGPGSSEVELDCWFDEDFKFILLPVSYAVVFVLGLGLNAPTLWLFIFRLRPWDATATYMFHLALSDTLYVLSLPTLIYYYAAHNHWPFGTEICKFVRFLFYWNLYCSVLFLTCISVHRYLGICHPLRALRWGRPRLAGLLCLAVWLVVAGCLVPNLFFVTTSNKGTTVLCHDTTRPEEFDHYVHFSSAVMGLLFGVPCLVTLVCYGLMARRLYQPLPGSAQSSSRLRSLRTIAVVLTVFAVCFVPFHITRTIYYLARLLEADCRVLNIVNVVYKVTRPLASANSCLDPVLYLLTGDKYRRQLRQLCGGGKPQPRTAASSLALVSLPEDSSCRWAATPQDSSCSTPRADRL
Procedure, shortened: (§4)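 1321N1 astrocytoma cells (no endogenous P2Y receptors) stably expressing hP2Y4, grown in DMEM with 5% FBS, penicillin/streptomycin and 500 μg/mL G-418. Fura-2-loaded cell suspensions; compounds applied at various concentrations, 37 °C, 10 mM Hepes-buffered saline pH 7.4 with 1 mM CaCl2/MgCl2. Peak [Ca2+]i rise by dual-excitation fluorometry gives EC50; UTP reference agonist; three experiments on separate days.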

P2Y purinoceptor 4 [3] = target: T2, P2Y purinoceptor 4; assay: as §3; procedure, shortened: as §4; remark: listed apart in the source
P2Y purinoceptor 6 [4] = target: T1, P2Y purinoceptor 6; assay: as §1; procedure, shortened: as §2; remark: listed apart in the source
P2Y purinoceptor 1 [5] = target: T3, P2Y purinoceptor 1 (Meleagris gallopavo, UniProt P49652); assay: (§5) Agonist activity at turkey P2Y purinoceptor 1 expressed in human 1321N1 cells assessed as increase in intracellular calcium concentration by spectrofluorimetry
T3 sequence (P49652 whole entry): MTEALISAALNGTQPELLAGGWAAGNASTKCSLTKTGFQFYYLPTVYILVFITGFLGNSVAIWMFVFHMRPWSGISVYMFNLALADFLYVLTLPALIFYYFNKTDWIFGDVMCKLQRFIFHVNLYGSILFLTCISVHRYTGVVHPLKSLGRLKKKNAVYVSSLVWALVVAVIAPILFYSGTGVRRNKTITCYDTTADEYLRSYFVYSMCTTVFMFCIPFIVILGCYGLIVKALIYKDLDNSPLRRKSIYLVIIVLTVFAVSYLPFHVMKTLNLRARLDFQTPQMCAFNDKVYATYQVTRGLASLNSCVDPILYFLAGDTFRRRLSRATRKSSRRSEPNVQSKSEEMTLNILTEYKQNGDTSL

P2Y purinoceptor 1 [6] = target: T3, P2Y purinoceptor 1; assay: as §5; procedure, shortened: as §2; remark: listed apart in the source
P2Y purinoceptor 2 [7] = target: T4, P2Y purinoceptor 2 (Homo sapiens, UniProt P41231); assay: (§6) Agonist activity at human P2Y purinoceptor 2 expressed in human 1321N1 cells assessed as increase in intracellular calcium concentration by spectrofluorimetry; procedure, shortened: as §2
T4 sequence (P41231 whole entry): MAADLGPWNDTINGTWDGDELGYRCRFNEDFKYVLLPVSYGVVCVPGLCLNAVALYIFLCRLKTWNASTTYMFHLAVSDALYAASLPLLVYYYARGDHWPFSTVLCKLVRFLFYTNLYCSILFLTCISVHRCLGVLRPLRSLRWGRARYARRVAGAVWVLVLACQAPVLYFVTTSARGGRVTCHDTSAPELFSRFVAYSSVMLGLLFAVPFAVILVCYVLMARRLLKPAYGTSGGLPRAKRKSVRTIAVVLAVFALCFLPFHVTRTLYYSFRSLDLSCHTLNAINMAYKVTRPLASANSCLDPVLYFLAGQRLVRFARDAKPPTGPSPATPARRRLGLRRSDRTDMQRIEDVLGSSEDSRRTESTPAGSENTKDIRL

P2Y purinoceptor 2 [8] = target: T4, P2Y purinoceptor 2; assay: as §6; remark: listed apart in the source

T1 sequence (Q63371 whole entry): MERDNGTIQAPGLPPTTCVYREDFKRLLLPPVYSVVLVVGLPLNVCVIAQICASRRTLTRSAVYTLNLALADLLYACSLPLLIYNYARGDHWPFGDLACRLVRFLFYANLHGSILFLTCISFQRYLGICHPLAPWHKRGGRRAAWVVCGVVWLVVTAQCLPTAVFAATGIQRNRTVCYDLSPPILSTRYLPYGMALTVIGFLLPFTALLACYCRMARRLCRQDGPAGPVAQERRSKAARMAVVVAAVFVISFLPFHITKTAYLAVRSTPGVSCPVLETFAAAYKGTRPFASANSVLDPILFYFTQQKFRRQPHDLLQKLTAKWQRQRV

| pEC50 (P2Y purinoceptor 6 [1]) | pEC50 (P2Y purinoceptor 6 [4]) | pEC50 (P2Y purinoceptor 1 [5]) | SMILES | pEC50 (P2Y purinoceptor 4 [2]) | pEC50 (P2Y purinoceptor 4 [3]) | pEC50 (P2Y purinoceptor 1 [6]) | pEC50 (P2Y purinoceptor 2 [7]) | pEC50 (P2Y purinoceptor 2 [8]) |
| --- | --- | --- | --- | --- | --- | --- | --- | --- |
| 5.89 | 5.89 | 5.16 | BP(=O)(OP(=O)(O)OC[C@H]1O[C@@H](n2cnc3c(N)ncnc32)[C@H](O)[C@@H]1O)OP(=O)(O)OP(=O)(O)OC[C@H]1O[C@@H](n2ccc(=O)[nH]c2=O)[C@H](O)[C@@H]1O (some centres undefined) |  |  |  | 4.19 |  |
| 5.71 | 5.71 |  | BP(=O)(OP(=O)(O)OC[C@H]1O[C@@H](n2ccc(=O)[nH]c2=O)[C@H](O)[C@@H]1O)OP(=O)(O)OP(=O)(O)OC[C@H]1O[C@@H](n2ccc(=O)[nH]c2=O)[C@H](O)[C@@H]1O (some centres undefined) |  |  |  |  |  |
|  |  | 5.52 | BP(=O)(OP(=O)(O)OC[C@H]1O[C@@H](n2cnc3c(N)ncnc32)[C@H](O)[C@@H]1O)OP(=O)(O)OP(=O)(O)OC[C@H]1O[C@@H](n2cnc3c(N)ncnc32)[C@H](O)[C@@H]1O (some centres undefined) |  |  | 5.52 |  |  |
| 4.68 | 4.68 | 6.30 | BP(=O)(OP(=O)(O)OC[C@H]1O[C@@H](n2ccc(=O)[nH]c2=O)[C@H](O)[C@@H]1O)OP(=O)(O)OP(=O)(O)OC[C@H]1O[C@@H](n2cnc3c(N)ncnc32)[C@H](O)[C@@H]1O (some centres undefined) |  |  | 6.30 |  |  |
| 6.14 | 6.14 |  | BP(=O)(OC[C@H]1O[C@@H](n2ccc(=O)[nH]c2=O)[C@H](O)[C@@H]1O)OP(=O)(O)OP(=O)(O)OC[C@H]1O[C@@H](n2ccc(=O)[nH]c2=O)[C@H](O)[C@@H]1O (some centres undefined) |  |  |  |  |  |

| SMILES | pEC50 (P2Y purinoceptor 6 [1]) | pEC50 (P2Y purinoceptor 6 [4]) | pEC50 (P2Y purinoceptor 1 [5]) | pEC50 (P2Y purinoceptor 4 [2]) | pEC50 (P2Y purinoceptor 4 [3]) | pEC50 (P2Y purinoceptor 1 [6]) | pEC50 (P2Y purinoceptor 2 [7]) | pEC50 (P2Y purinoceptor 2 [8]) |
| --- | --- | --- | --- | --- | --- | --- | --- | --- |
| BP(=O)(OC[C@H]1O[C@@H](n2ccc(=O)[nH]c2=O)[C@H](O)[C@@H]1O)OP(=O)(O)OP(=O)(O)OP(=O)(O)OC[C@H]1O[C@@H](n2ccc(=O)[nH]c2=O)[C@H](O)[C@@H]1O (some centres undefined) | 4.44 | 4.44 |  | 5.03 | 5.03 |  |  |  |
| BP(=O)(OC[C@H]1O[C@@H](n2cnc3c(N)ncnc32)[C@H](O)[C@@H]1O)OP(=O)(O)OP(=O)(O)OC[C@H]1O[C@@H](n2cnc3c(N)ncnc32)[C@H](O)[C@@H]1O (some centres undefined) |  |  | 6.10 |  |  | 6.10 |  |  |
| BP(=O)(OC[C@H]1O[C@@H](n2cnc3c(N)ncnc32)[C@H](O)[C@@H]1O)OP(=O)(O)OP(=O)(O)OP(=O)(O)OC[C@H]1O[C@@H](n2cnc3c(N)ncnc32)[C@H](O)[C@@H]1O (some centres undefined) |  |  | 5.83 |  |  | 5.83 | 4.59 | 4.59 |
